Published values pooled from the literature.
Protocols differ between the studies behind these lines.
Target: Cyclin-dependent kinase-like 5 (CDKL5, Homo sapiens, UniProt O76039)
Tested at: 1 µM
One construct used (O76039 1-960): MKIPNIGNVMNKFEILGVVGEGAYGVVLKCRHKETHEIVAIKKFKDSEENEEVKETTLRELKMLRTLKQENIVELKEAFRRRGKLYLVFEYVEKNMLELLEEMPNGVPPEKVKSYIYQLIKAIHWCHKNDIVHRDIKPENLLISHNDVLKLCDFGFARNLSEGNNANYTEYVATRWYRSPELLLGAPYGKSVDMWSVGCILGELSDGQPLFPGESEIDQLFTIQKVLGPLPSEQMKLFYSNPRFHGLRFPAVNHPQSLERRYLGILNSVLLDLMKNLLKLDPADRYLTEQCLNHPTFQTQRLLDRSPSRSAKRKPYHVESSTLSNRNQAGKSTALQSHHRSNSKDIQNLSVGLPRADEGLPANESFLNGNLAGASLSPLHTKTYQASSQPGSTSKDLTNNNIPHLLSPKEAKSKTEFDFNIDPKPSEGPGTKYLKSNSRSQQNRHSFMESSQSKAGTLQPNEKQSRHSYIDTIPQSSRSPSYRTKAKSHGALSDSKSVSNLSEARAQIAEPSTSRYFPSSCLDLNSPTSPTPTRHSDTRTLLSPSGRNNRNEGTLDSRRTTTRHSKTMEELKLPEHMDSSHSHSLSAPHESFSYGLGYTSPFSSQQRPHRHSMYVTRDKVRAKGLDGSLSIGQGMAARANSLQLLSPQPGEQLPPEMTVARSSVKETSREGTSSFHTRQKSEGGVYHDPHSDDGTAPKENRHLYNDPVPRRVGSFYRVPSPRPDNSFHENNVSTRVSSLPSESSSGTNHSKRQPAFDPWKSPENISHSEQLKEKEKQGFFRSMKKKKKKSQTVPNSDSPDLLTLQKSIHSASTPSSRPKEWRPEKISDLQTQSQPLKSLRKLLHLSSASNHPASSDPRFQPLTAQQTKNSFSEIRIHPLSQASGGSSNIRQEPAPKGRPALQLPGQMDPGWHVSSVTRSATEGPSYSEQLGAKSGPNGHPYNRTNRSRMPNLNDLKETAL

| SMILES | test | remaining binding [%] |
| --- | --- | --- |
| CNC(=O)[C@@H]1CC[C@@H](n2c(-c3ccc4cnccc4c3)nc3ccc(C(=O)NCc4cccc(C(N)=O)c4)cc32)C1 | binding, competition with immobilised ligand | 100 |
| N[C@H]1CCN(c2nccc(-c3cnn4ncccc34)n2)C1 | binding | 100 |
| O=C(c1ccc(Nc2ncc(Cl)c(-c3cc4ccccc4s3)n2)cc1)N1CCC(N2CCCC2)CC1 | binding, competition with immobilised ligand | 32 |
| COc1ccnn2ncc(-c3ccnc(N(C)C)n3)c12 | binding | 86 |
| O=C(c1ccc(Nc2ncc(Cl)c(-c3ccc(Cl)s3)n2)cc1)N1CCC(N2CCCC2)CC1 | binding, competition with immobilised ligand | 26 |
| F[C@@H]1CCN(c2nccc(-c3cnn4ncccc34)n2)C1 | binding | 100 |
| CC1=C(C#N)C(c2ccc3c(c2)c(NC(=O)c2ccccc2C)nn3C)C(C#N)=C(C)N1 | binding, competition with immobilised ligand | 79 |
| C=CC(=O)N1CCC(C(=O)NCC(=O)N2CCN(c3nc(-c4cnc(N)nc4C(F)F)nc(N4CCOCC4)n3)CC2)CC1 | binding, competition with immobilised ligand | 100 |
| CC1CCCN1c1nccc(-c2cnn3ncccc23)n1 (centres unmarked) | binding | 100 |
| CC(=O)Nc1c(C(C)=O)c(=O)n(C)c2nc(-c3ccc(Cl)cc3Cl)c(-c3ccc(Cl)cc3)cc12 | cell-free assay, competition with immobilised ligand | 100 |
| CCN1CCN(Cc2ccc(C(=O)Nc3ccc(C)c(Oc4ccc5c(c4)CC(=O)N5)c3)cc2C(F)(F)F)CC1 | binding, competition with immobilised ligand | 100 |
| CCS(=O)(=O)c1cc2cc(C[C@](O)(CC(C)(C)c3ccc(F)cc3C(N)=O)C(F)(F)F)[nH]c2cn1 | cell-free assay, competition with immobilised ligand | 100 |
| O=C(c1ccc(Nc2nccc(-c3cc4ccccc4s3)n2)cc1)N1CCC(N2CCCC2)CC1 | binding, competition with immobilised ligand | 91 |
| O=C(NCc1ncc(C(F)(F)F)cc1Cl)c1ccc2c(c1)C1(CCS(=O)(=O)CC1)[C@H](C1CC1)N2S(=O)(=O)c1ccc(F)cc1 | cell-free assay, competition with immobilised ligand | 78 |
| O=C(NCC1CCOCC1)c1n[nH]cc1NC(=O)c1c(F)cccc1F | binding, competition with immobilised ligand | 30 |
| Nc1ncc2c(n1)-c1c([nH]c3ccc(C#CC4CC4)cc13)CCCC2 | binding, competition with immobilised ligand | 90 |
| Cc1cnn2ncc(-c3ccnc(N(C)C)n3)c2c1 | binding | 86 |
| C[C@H](c1ccc(F)cc1)N(Cc1cccc(C(=O)O)c1)C(=O)c1cnc2ccccc2c1 | binding, competition with immobilised ligand | 100 |
| C[C@H]1CCN(c2nccc(-c3cnn4ncccc34)n2)C1 | binding | 100 |
| CCCCN(CCCC)C(=O)CN1C[C@H](c2cc(OC)c3c(c2)OCO3)[C@@H](C(=O)O)[C@@H]1CC(C)(C)CCC | cell-free assay, competition with immobilised ligand | 71.4 |
